# In ChEMBL document CHEMBL3108729, “Design, synthesis and anticonvulsant evaluation of N-(benzo[d]thiazol-2-ylcarbamoyl)-2-methyl-4-oxoquinazoline-3(4H)-carbothioamide derivatives: a hybrid pharmacophore approach” (Eur J Med Chem, 2013):
# Active and inactive are the calls of the source. The calls are words filed in the database; no cut-off is given here.
# How the values were obtained:
# [1] = test system: Mus musculus; assay: Anticonvulsant activity in albino mouse assessed as protection against maximal electroshock-induced seizures at 300 mg/kg, ip measured after 4 hrs; assay type: functional, organism-based; set-up: dose 300 mg/kg
# [2] = test system: Mus musculus; assay: Anticonvulsant activity in albino mouse assessed as protection against maximal electroshock-induced seizures at 300 mg/kg, ip measured after 0.5 hrs; assay type: functional, organism-based; set-up: dose 300 mg/kg
# [3] = test system: Mus musculus; assay: Neurotoxicity in albino mouse at 300 mg/kg, ip after 4 hrs by rotorod test; assay type: toxicity, organism-based; set-up: dose 300 mg/kg, route intraperitoneal; details: in vivo
# Outline: (§1)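 Swiss mice, four per dose, received 30, 100 or 300 mg/kg i.p. and were placed on a rotorod at 0.5 and 4 h. Neurotoxicity meant failure to keep balance for 1 min. The value reported is the minimum dose affecting half or more of the mice.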
# [4] = test system: Mus musculus; assay: Neurotoxicity in ip dosed albino mouse after 0.5 hrs by rotorod test; assay type: toxicity, organism-based; details: in vivo; outline: as §1
# [5] = test system: Mus musculus; assay: Anticonvulsant activity in ip dosed albino mouse assessed as protection against maximal electroshock-induced seizures after 0.5 hrs; assay type: functional; details: read-out: MED
# [6] = test system: Mus musculus; assay: Anticonvulsant activity in ip dosed albino mouse assessed as protection against maximal electroshock-induced seizures after 4 hrs; assay type: functional; details: read-out: MED
# [7] = test system: Mus musculus; assay: Neurotoxicity in albino mouse at 300 mg/kg, ip after 0.5 hrs by rotorod test; assay type: toxicity, organism-based; set-up: dose 300 mg/kg, route intraperitoneal; details: in vivo
# Outline: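 Swiss mice (25–30 g), four per dose, got 30, 100 or 300 mg/kg i.p. and were checked on the rotorod at 0.5 and 4 h. Motor impairment meant failure to keep equilibrium on the rod for 1 min. The value is the minimum dose at which half or more of the mice were impaired.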
# [8] = test system: Mus musculus; assay: Neurotoxicity in ip dosed albino mouse after 4 hrs by rotorod test; assay type: toxicity, organism-based; details: in vivo; outline: as §1
# [9] = Neurotoxicity in po dosed albino rat after 1 hr; assay type: toxicity, organism-based; details: in vivo
# [10] = test system: Rattus norvegicus; assay: Anticonvulsant activity in po dosed albino rat assessed as protection against maximal electroshock-induced seizures after 1 hr; assay type: functional
# [11] = test system: Rattus norvegicus; assay: Anticonvulsant activity in po dosed albino rat assessed as protection against pentylenetetrazole-induced seizure after 1 hr; assay type: functional
# [12] = test system: Rattus norvegicus; assay: Anticonvulsant activity in po dosed albino rat assessed as protection against pentylenetetrazole-induced seizure after 2 hrs; assay type: functional
# [13] = in vivo; details: albino, rat
# [14] = test system: Rattus norvegicus; assay: Anticonvulsant activity in po dosed albino rat assessed as protection against maximal electroshock-induced seizures after 2 hrs; assay type: functional
# [15] = Neurotoxicity in po dosed albino rat after 2 hrs; assay type: toxicity, organism-based; details: in vivo
# Outline: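 Rats on oral fixed-dose testing (30 or 50 mg/kg) were scored for motor impairment in parallel with seizure testing, at five time points from one quarter hour to 4 h. The rotorod end point was failure to keep equilibrium for 1 min.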
# [16] = test system: Rattus norvegicus; assay: Hepatotoxicity in albino rat assessed as change in SGOT level at 25 mg/kg, po for 14 days (reference value: 74.2+/-5.95 units/ml); assay type: toxicity, organism-based; set-up: dose 25 mg/kg, route oral; details: in vivo, 336 h
# [17] = test system: Rattus norvegicus; assay: Hepatotoxicity in albino rat assessed as change in SGPT level at 25 mg/kg, po for 14 days (reference value: 46.1+/-5.25 units/ml); assay type: toxicity, organism-based; set-up: dose 25 mg/kg, route oral; details: in vivo, 336 h
# [18] = Neurotoxicity in po dosed albino mouse after 1 hr; assay type: toxicity, organism-based; details: in vivo
# [19] = Protective index, ratio of TD50 for neurotoxicity to ED50 for protection against pentylenetetrazole-induced seizure in albino rat after 2 hrs; assay type: toxicity, organism-based; details: in vivo, read-out: Ratio TD50/ED50
# Outline: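 Groups of eight rats were dosed orally at the previously estimated time of peak effect, at several doses, until at least three points fell within 10–90% protection or minimal neurotoxicity. ED50 and TD50 with 95% confidence limits came from regression of the plotted data. Protective index was calculated as TD50/ED50.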
# [20] = test system: Mus musculus; assay: Anticonvulsant activity in ip dosed albino mouse assessed as protection against 6 Hz electroshock-induced seizures after 1 hr; assay type: functional
# [21] = test system: Rattus norvegicus; assay: Anticonvulsant activity in Wistar rat assessed as inhibition of GABA-induced seizures measuring minimum GABA level per 100 mg whole brain required for 50 % inhibition at 30 mg/kg, po for 7 days (reference value: 51.5 +/- 2.60 ug/100 mg brain); assay type: functional
# Outline: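 Adult Wistar rats in groups of six were dosed orally at 30 mg/kg for 7 days. Whole-brain GABA was then measured enzymatically in ethanol extracts as µg/100 mg tissue. Values are mean ± SEM of six rats versus control (Student's t test).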
# [22] = test system: Rattus norvegicus; assay: Anticonvulsant activity in Wistar rat assessed as inhibition of GABA-induced seizures measuring minimum GABA level per 100 mg whole brain required for 50 % inhibition at 30 mg/kg, ip as single dose measured after 2 hrs (reference value: 46.4 +/- 5.50 ug/100 mg brain); assay type: functional; details: route intraperitoneal
SMILES,Activity [1],Activity [2],Activity [3],MTC [4] [mg/kg],minimal effective dose [5] [mg/kg],further results
Cc1nc2cc(F)ccc2c(=O)n1C(=S)NC(=O)Nc1nc2ccc(F)cc2s1,inactive,inactive,,,,
Cc1nc2cc(F)ccc2c(=O)n1C(=S)NC(=O)Nc1nc2ccc(Cl)cc2s1,inactive,,Non-toxic,100,300,
Cc1nc2ccccc2c(=O)n1C(=S)NC(=O)Nc1nc2cc(Cl)ccc2s1,,,Non-toxic,100,100,minimal effective dose [6]: 300 mg/kg
COc1ccc2nc(NC(=O)NC(=S)n3c(C)nc4ccccc4c3=O)sc2c1,inactive,inactive,,,,
Cc1nc2cc(Cl)ccc2c(=O)n1C(=S)NC(=O)Nc1nc2cc(Cl)ccc2s1,inactive,,,,300,
Cc1nc2ccccc2c(=O)n1C(=S)NC(=O)Nc1nc2c(Cl)cccc2s1,inactive,inactive,Non-toxic,300,,
Cc1nc2cc(Cl)ccc2c(=O)n1C(=S)NC(=O)Nc1nc2c(Cl)cccc2s1,inactive,,,,300,Activity [7]: Non-toxic; MTC [8]: 300 mg/kg
Cc1nc2cc(F)ccc2c(=O)n1C(=S)NC(=O)Nc1nc2cc(Cl)ccc2s1,inactive,,,100,300,MTC [8]: 300 mg/kg
Cc1nc2cc(F)ccc2c(=O)n1C(=S)NC(=O)Nc1nc2c(Cl)cccc2s1,inactive,,Non-toxic,300,300,
COc1ccc2nc(NC(=O)NC(=S)n3c(C)nc4cc(Cl)ccc4c3=O)sc2c1,inactive,inactive,,,,
Cc1nc2ccccc2c(=O)n1C(=S)NC(=O)Nc1nc2c(Br)cccc2s1,inactive,inactive,,,,
Cc1nc2cc(F)ccc2c(=O)n1C(=S)NC(=O)Nc1nc2ccc(Br)cc2s1,inactive,,Non-toxic,300,300,
Cc1nc2cc(F)ccc2c(=O)n1C(=S)NC(=O)Nc1nc2ccc(O)cc2s1,inactive,inactive,,,,
Cc1nc2cc(Cl)ccc2c(=O)n1C(=S)NC(=O)Nc1nc2ccc(OC(F)(F)F)cc2s1,,,Non-toxic,300,100,minimal effective dose [6]: 100 mg/kg
NC(=O)N1c2ccccc2C=Cc2ccccc21 [CARBAMAZEPINE],,,,100,30,TD50 at 1 h [9]: 1530 µmol/kg; ED50 [10]: 15.1 µmol/kg; minimal effective dose [6]: 100 mg/kg; MTC [8]: 300 mg/kg; ED50 [11]: > 1060 µmol/kg
Cc1nc2cc(Cl)ccc2c(=O)n1C(=S)NC(=O)Nc1nc2ccc(O)cc2s1,inactive,inactive,,,,

SMILES,Activity [1],Activity [2],Activity [3],MTC [4] [mg/kg],minimal effective dose [5] [mg/kg],further results
O=C1NC(=O)C(c2ccccc2)(c2ccccc2)N1 [PHENYTOIN],,,,100,30,ED50 [12]: > 3540 µmol/kg; selectivity ratio at 2 h [13]: > 22; ED50 [14]: 92 µmol/kg; TD50 at 2 h [15]: > 1980 µmol/kg; minimal effective dose [6]: 30 mg/kg; MTC [8]: 100 mg/kg; Activity [16]: 84.1 U/ml; Activity [17]: 52.6 U/ml
Cc1nc2cc(Cl)ccc2c(=O)n1C(=S)NC(=O)Nc1nc2ccc(Cl)cc2s1,,,,300,100,minimal effective dose [6]: 100 mg/kg
Cc1nc2cc(F)ccc2c(=O)n1C(=S)NC(=O)Nc1nc2ccc(OC(F)(F)F)cc2s1,,inactive,,100,,minimal effective dose [6]: 300 mg/kg; MTC [8]: 300 mg/kg
Cc1nc2ccccc2c(=O)n1C(=S)NC(=O)Nc1nc2ccc(F)cc2s1,,,Non-toxic,300,30,minimal effective dose [6]: 100 mg/kg
Cc1ccc2nc(NC(=O)NC(=S)n3c(C)nc4cc(Cl)ccc4c3=O)sc2c1,inactive,inactive,,,,
CCC1(C)CC(=O)NC1=O (centres undefined) [ETHOSUXIMIDE],inactive,inactive,Non-toxic,,,Activity [7]: Non-toxic; ED50 [12]: 1180 µmol/kg; TD50 at 1 h [18]: 2410 µmol/kg; ED50 [14]: > 3540 µmol/kg; TD50 at 2 h [15]: > 3540 µmol/kg; selectivity ratio at 2 h [19]: > 3; ED50 [20]: 1180 µmol/kg
Cc1nc2cc(Cl)ccc2c(=O)n1C(=S)NC(=O)Nc1nc2ccc(Br)cc2s1,inactive,,,300,100,MTC [8]: 300 mg/kg
Cc1nc2ccccc2c(=O)n1C(=S)NC(=O)Nc1nc2ccc(O)cc2s1,inactive,inactive,,,,
Cc1nc2cc(F)ccc2c(=O)n1C(=S)NC(=O)Nc1nc2c(Br)cccc2s1,inactive,,Non-toxic,300,300,
Cc1ccc2nc(NC(=O)NC(=S)n3c(C)nc4cc(F)ccc4c3=O)sc2c1,inactive,inactive,,,,
Cc1ccc2nc(NC(=O)NC(=S)n3c(C)nc4ccccc4c3=O)sc2c1,inactive,,Non-toxic,300,300,
CN1C(=O)CC(=O)N(c2ccccc2)c2cc(Cl)ccc21 [CLOBAZAM],,,,,,GABA level [21]: 110 µg/100 mg brain; Activity [22]: 101 µg
Cc1nc2cc(Cl)ccc2c(=O)n1C(=S)NC(=O)Nc1nc2ccc(F)cc2s1,,,,,300,minimal effective dose [6]: 300 mg/kg
COc1ccc2nc(NC(=O)NC(=S)n3c(C)nc4cc(F)ccc4c3=O)sc2c1,inactive,inactive,,,,
Cc1nc2ccccc2c(=O)n1C(=S)NC(=O)Nc1nc2ccc(Br)cc2s1,,,Non-toxic,300,100,minimal effective dose [6]: 300 mg/kg
Cc1nc2cc(Cl)ccc2c(=O)n1C(=S)NC(=O)Nc1nc2c(Br)cccc2s1,inactive,inactive,,,,
